Published values pooled from the literature.
Compare with care: the assays were run in different laboratories.

Structure (SMILES) | system | conditions | Cmax
O=C(ONc1nc2nonc2nc1Nc1ccccc1F)c1ccc(OC(F)(F)F)cc1 | male C57BL/6 mouse, plasma | oral, 10 mg/kg | 0.0019 µM
O=C1CCN2C(=O)c3ccccc3C2C(=O)Nc2ccccc21 (centres unmarked) | male Swiss mouse, plasma | oral, 100 mg/kg | 0.617 µM
Cc1c(C(=O)O)ccc2c3n(nc12)[C@@H]1[C@H](C3)N(CC2CC2)[C@@]2(C(=O)Nc3cc(Cl)ccc32)[C@H]1c1cccc(Cl)c1F | female mouse, plasma | oral, 5 mg/kg | 7.4 µM
CCN1CCN(Cc2ccc(NC(=O)c3ccc(C)c(NC(=O)c4cncc(-c5cccs5)c4)c3)cc2C(F)(F)F)CC1 | mouse, plasma | intraperitoneal, 10 mg/kg, single dose | 0.488 µg/mL
C=CS(=O)(=O)c1ccc(Nc2nc(OCC3CCCCC3)c3nc[nH]c3n2)cc1 | male BALB/c mouse, plasma | intraperitoneal, 20 mg/kg, single dose | 0.19 µg/mL
O=C(COc1ccc(N2C(=O)[C@@H]3[C@@H]4C=C[C@@H]([C@H]5C[C@@H]45)[C@@H]3C2=O)cc1)c1cc(Cl)cc(Cl)c1 | mouse, brain | oral, 20 mg/kg | 5 µM
Nc1ncn([C@H]2C[C@H](O)[C@@H](CO)O2)c(=O)n1 | female C57BL/6 mouse, plasma | oral, 0.4 mg/kg | 0.118 µg/mL
CC(=O)O[C@@]12CO[C@@H]1C[C@H](O)[C@@]1(C)C(=O)[C@H](O)C3=C(C)[C@@H](OC(=O)[C@H](O)[C@@H](NC(=O)OC(C)(C)C)c4ccccc4)C[C@@](O)([C@@H](OC(=O)c4ccccc4)[C@H]21)C3(C)C | male Kunming mouse, plasma | oral, 20 mg/kg | 0.0041 µg/mL
